An excerpt weighted towards active compounds, which were near 1% of everything screened.
CaV13 ICDI inh: Primary screen for inhibitors of IQ motif and Ca2+-dependent inactivation inhibitor domain binding in CACNA1D, Förster resonance energy transfer in living cells, …; inhibition, % at 12.3 µM; AID 743397; HEK cells, CFP/YFP FRET ICDI-IQ, plate reader, 10 min; percent FRET-ratio fall versus neutral wells; actives 0.098% (n = 340,000);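 active = mean replicate inhibition of at least 30% and at least 1% of replicates passing that level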;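 also: 0% = median of the neutral control wells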
FXN GAA850 act: FXN promoter activators, primary screen, cell-based, luciferase luminescence, HEK293 lucGAA850; AID 540364, 2011; activation, % at 6 µM; actives 0.56% (n = 360,000); HEK293 lucGAA850 FXN promoter luciferase reporter, 24 h; percent of 10 µM SAHA response;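 active = activation above the average of all compounds screened plus 3 SD, cutoff fixed separately per campaign, cut at about 7.5% in these data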;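 also: 0% = DMSO wells and 100% = 10 µM SAHA wells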
INS-1E GSIS act: GLuc luminescence reporter in INS-1E cells, primary screen for activators of glucose-dependent secretion of insulin; activation, % at 16.6 µM; INS-1E GLuc reporter insulin secretion, 2-3 h; AID 743287, 2014; actives 0.61% (n = 370,000);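 active = lowest replicate activation of at least 40%, so every replicate reaches that level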;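 also: 0% = median of neutral control wells and 100% = median of IBMX positive control wells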
XiGFP reactiv: activators of inactive X chromosome reactivation, primary screen, imaging, XiGFP fibroblasts, GFP high-content imaging, set 2; activation, % at 7.58 µM; actives 0.055% (n = 360,000); XiGFP mouse fibroblasts, % GFP-positive cells imaging, 3 d; cells co-treated with 5-aza-dC sensitizer; scaled so ellipticine positive control = 100%; AID 743238, 2013;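 active = mean normalized replicate activation at least 10% and every replicate at or above 10%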;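 also: 0% = median of on-plate neutral control wells and 100% = ellipticine 6 µM median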
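System: 68-5-11 XiGFP fibroblast line | Buffer or medium: DMEM containing 5-aza-dC | Compound: Single point | Times: Compounds 3 days, fix/stain 15 min at room temperature | Benchmarks: Positive control ellipticine, 6 µM final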
An asterisk follows results filed as active; · = no result given.

SMILES | CaV13 ICDI inh | FXN GAA850 act | INS-1E GSIS act | XiGFP reactiv
CCS(=O)(=O)N1CCC2(CC1)CN(C(=O)Nc1c(C)noc1C)[C@@H](CO)c1[nH]c3cc(OC)ccc3c12 | · | · | 4 | 0
Cc1c(C(=O)Nc2ccccn2)oc2ccccc12 | -9 | 2 | 24 | ·
CCOc1nc(NC(=O)NS(=O)(=O)Oc2cccc(Cl)c2)nc(-c2ccccc2)n1 | -5 | 2 | 19 | 0
Brc1ccc(C2=Nn3c(nnc3-c3cccnc3)SC2)s1 | · | 5 | · | ·
CCNC(=O)C[C@H]1CC[C@@H]2[C@@H](COc3ccc(NC(=O)C4CCOCC4)cc3C(=O)N2C)O1 | · | · | 13 | 0
CCOc1nc(-c2ccccc2)c2cc(Br)ccc2n1 | -3 | 1 | 47* | 0
CCCCCCN1C[C@H](n2cc(COC(=O)c3ccccc3)nn2)[C@@H](O)C[C@@H]1c1ccc(C)cc1 | -6 | 1 | 163* | 0
COc1cc(C(F)(F)F)c(C(=O)N(C)Cc2cccc(Cl)c2)cn1 | -5 | -2 | -14 | 0
COC1C(CO)OC(n2c3c(Cl)cccc3c3c4c(c5c6cccc(Cl)c6[nH]c5c32)C(=O)NC4=O)C(O)C1O (configuration not stated) | -11 | -8 | 2 | 23*
O=C(OCc1c(-c2ccccc2)ncc2ccccc12)c1cccs1 | -11 | 1 | 55* | 0
CC(=O)N(C)C[C@@H]1Oc2ncc(-c3ccccc3C)cc2C(=O)N([C@H](C)CO)C[C@H]1C | · | · | 6 | 0
O=C(NC(=S)Nc1ccccn1)c1ccco1 | -5 | 7 | 10 | 0
Cc1ccc(C(=O)NCCN2CCCC2)cc1 | -5 | -1 | 7 | ·
CN(c1ccc(C(=O)N2CCN(Cc3ccccc3)CC2)cc1)S(=O)(=O)c1ccccc1 | -2 | 1 | 56* | 0
N#CCSc1nc2ccccc2c(=O)n1CCC(=O)NC1CCCCC1 | -6 | 1 | · | ·
COCC#Cc1ccc2c(c1)O[C@@H](CN(C)CC1CCOCC1)[C@H](C)CN([C@H](C)CO)S2(=O)=O | · | · | 9 | 0
CNC(=O)C[C@@H]1CC[C@@H]2[C@@H](COc3ccc(NC(=O)c4ccc(OC)cc4)cc3C(=O)N2C)O1 | · | · | -1 | 0
CC(C)n1cc(/C(N)=N/O)c(=O)n(Cc2ccccc2)c1=O | -6 | 3 | 61* | 0
COc1ccccc1C(=O)Nc1ccc2c(c1)OC[C@@H](C)N(CC1CC1)C[C@@H](C)[C@H](OC)CN(C)C2=O | · | · | 2 | 0
CC(C)NC(=O)OC[C@H]1O[C@H](C#Cc2ccc(C(C)(C)C)cc2)C=C[C@H]1O | -3 | · | 64* | 0
CN1C(=O)/C(=C/c2ccc3c(c2)OCO3)N=C1c1ccccc1 | -5 | 2 | 40* | 0
CC(C)(C)c1ccc(C#C[C@@H]2C=C[C@H]3OC(=O)CC/C=C/CCC(=O)OC[C@H]3O2)cc1 | -4 | · | 95* | 0
O=c1cc(-c2cccc(Br)c2)nc(-c2ccccc2F)o1 | -4 | 0 | 46* | 0
CCc1nnc(N2C(=O)c3ccccc3C2(O)c2ccccc2)s1 (configuration not stated) | -3 | 0 | 42* | 0
CC(=O)c1cccc(-c2ccnc3c2CC(C(=O)NCc2ccc(F)c(F)c2)O3)c1 (configuration not stated) | 44* | -4 | -50 | 0
SMILES | CaV13 ICDI inh | FXN GAA850 act | INS-1E GSIS act | XiGFP reactiv
O=C(Cn1cnc2c(OCc3ccccc3)ncnc21)N[C@H](CO)Cc1cc2ccccc2[nH]1 | -6 | -1 | 49* | 0
CC1CCN(S(=O)(=O)N2CCC(C(=O)NC3CCCC3)CC2)CC1 | 76* | -1 | -1 | 0
Cc1cccc(-c2ccc(C3[C@@H]4CN(Cc5cccc(F)c5)C[C@H]3N4)cc2)c1 (some centres not stated) | · | · | 70* | 0
CC(=NNC(=O)c1cccs1)c1ccc2c(c1)OCCO2 | -2 | 3 | 12 | 0
CO[C@H]1CN(C)C(=O)c2cc(NC(=O)c3ccc4c(c3)OCO4)ccc2OC[C@H](C)NC[C@@H]1C | · | · | 8 | 0
Cc1ccc(Nc2ncnc3sccc23)c(C)c1 | -3 | 2 | 42* | 0
O=S(=O)(Nc1cccnc1)c1cccc(C(F)(F)F)c1 | -5 | -1 | 3 | ·
CN1CCCC1CCNS(=O)(=O)c1ccc(Br)cc1 (configuration not stated) | -5 | -1 | · | ·
